Test results published in ChEMBL document CHEMBL1152820, “Plasmid-encoded ACC-4, an extended-spectrum cephalosporinase variant from Escherichia coli” (Antimicrob Agents Chemother, 2007).
≈ marks a conversion by molar mass, not a printed value.

T1: Beta-lactamase ACC-4 (Escherichia coli, UniProt A4ZYU9)
T1 sequence (A4ZYU9 whole entry): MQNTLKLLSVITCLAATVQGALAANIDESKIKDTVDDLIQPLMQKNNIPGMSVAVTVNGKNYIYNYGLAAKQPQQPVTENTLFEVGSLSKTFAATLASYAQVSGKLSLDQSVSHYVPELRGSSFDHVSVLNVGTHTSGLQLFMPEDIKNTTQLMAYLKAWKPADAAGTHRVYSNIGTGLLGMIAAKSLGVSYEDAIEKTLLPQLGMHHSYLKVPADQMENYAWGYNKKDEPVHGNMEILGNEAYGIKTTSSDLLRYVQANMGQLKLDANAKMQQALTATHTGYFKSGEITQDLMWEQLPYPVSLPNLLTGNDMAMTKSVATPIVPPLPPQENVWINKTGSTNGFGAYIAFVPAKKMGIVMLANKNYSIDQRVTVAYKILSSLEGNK


Experiments:
Escherichia coli [1] = experiment: Antimicrobial activity against Escherichia coli MC4100 harboring pB-acc4 plasmid by agar dilution technique; assay type: functional
Escherichia coli [2] = experiment: Antimicrobial activity against Escherichia coli MC4100 harboring pA-acc4 plasmid by agar dilution technique; assay type: functional
Escherichia coli [3] = experiment: Antimicrobial activity against Escherichia coli MC4100 harboring pA-acc1 plasmid by agar dilution technique; assay type: functional
Escherichia coli [4] = experiment: Antimicrobial activity against Escherichia coli MC4100 harboring pB-acc1 plasmid by agar dilution technique; assay type: functional
Beta-lactamase ACC-4 = target: T1, Beta-lactamase ACC-4; experiment: Inhibition of Escherichia coli beta-lactamase ACC4
In short: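 ACC-4 from mid-log E. coli(pS18-d): sonicated, ultracentrifuged, Q-Sepharose flowthrough then S-Sepharose (0–0.6 M NaCl gradient, phosphate pH 6.8), >95% pure by SDS-PAGE.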

Escherichia coli [5] = experiment: Antimicrobial activity against Escherichia coli MC4100 harboring pACYC184 plasmid by agar dilution technique; assay type: functional
Escherichia coli [6] = experiment: Antimicrobial activity against Escherichia coli MC4100 harboring pBCSK plasmid by agar dilution technique; assay type: functional
Hafnia alvei [7] = experiment: Activity of Hafnia alvei beta-lactamase ACC-1 assessed as nmol of compound hydrolysis per ug of protein
Hafnia alvei [8] = experiment: Activity of Hafnia alvei beta-lactamase ACC-1
Hafnia alvei [9] = experiment: Ratio of Vmax to Km for Hafnia alvei beta-lactamase ACC-1
[10] = substrate: CO/N=C(\C(=O)N[C@@H]1C(=O)N2C(C(=O)[O-])=C(C[N+]3(C)CCCC3)CS[C@H]12)c1csc(N)n1; experiment: (§1) Activity of Escherichia coli beta-lactamase ACC4 by UV spectrophotometry
In short: (§2)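 ACC-4 purified from E. coli carrying pS18-d, grown to mid-log in broth with 100 μg/ml ampicillin. Sonicated, then Q-Sepharose and S-Sepharose chromatography (NaCl 0 to 0.6 M, phosphate pH 6.8), >95% pure. Substrate hydrolysis at 30°C, pH 7.0, followed by UV spectrophotometry. kcat and Km are means of four independent measurements.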

[11] = substrate: CC(=O)OCC1=C(C(=O)O)N2C(=O)[C@@H](NC(=O)Cc3cccs3)[C@H]2SC1; experiment: as §1; in short: as §2
[12] = substrate: CO[C@@]1(NC(=O)Cc2cccs2)C(=O)N2C(C(=O)O)=C(COC(N)=O)CS[C@@H]21; experiment: as §1; in short: as §2
[13] = substrate: CCN1CCN(C(=O)N[C@@H](C(=O)N[C@@H]2C(=O)N3[C@@H]2SC(C)(C)[C@@H]3C(=O)O)c2ccccc2)C(=O)C1=O; experiment: as §1; in short: as §2
[14] = substrate: CO/N=C(\C(=O)N[C@@H]1C(=O)N2C(C(=O)O)=C(COC(C)=O)CS[C@H]12)c1csc(N)n1; experiment: as §1; in short: as §2
[15] = substrate: CC(C)(O/N=C(\C(=O)N[C@@H]1C(=O)N2C(C(=O)[O-])=C(C[n+]3ccccc3)CS[C@H]12)c1csc(N)n1)C(=O)O; experiment: as §1; in short: as §2
[16] = substrate: CC1(C)S[C@@H]2[C@H](NC(=O)Cc3ccccc3)C(=O)N2[C@H]1C(=O)O; experiment: as §1; in short: as §2
[17] = substrate: CO/N=C(\C(=O)N[C@@H]1C(=O)N2C(C(=O)[O-])=C(C[N+]3(C)CCCC3)CS[C@H]12)c1csc(N)n1; experiment: (§3) Ratio of Kcat to Km for Escherichia coli beta-lactamase ACC4 by UV spectrophotometry; in short: as §2
[18] = substrate: CC(=O)OCC1=C(C(=O)O)N2C(=O)[C@@H](NC(=O)Cc3cccs3)[C@H]2SC1; experiment: as §3; in short: as §2
[19] = substrate: CCN1CCN(C(=O)N[C@@H](C(=O)N[C@@H]2C(=O)N3[C@@H]2SC(C)(C)[C@@H]3C(=O)O)c2ccccc2)C(=O)C1=O; experiment: as §3; in short: as §2
[20] = substrate: CO/N=C(\C(=O)N[C@@H]1C(=O)N2C(C(=O)O)=C(COC(C)=O)CS[C@H]12)c1csc(N)n1; experiment: as §3; in short: as §2
[21] = substrate: CC(C)(O/N=C(\C(=O)N[C@@H]1C(=O)N2C(C(=O)[O-])=C(C[n+]3ccccc3)CS[C@H]12)c1csc(N)n1)C(=O)O; experiment: as §3; in short: as §2
[22] = substrate: CC1(C)S[C@@H]2[C@H](NC(=O)Cc3ccccc3)C(=O)N2[C@H]1C(=O)O; experiment: as §3; in short: as §2

Row | Molecule | MIC (Escherichia coli [1]) [µg/mL] | MIC (Escherichia coli [2]) [µg/mL] | MIC (Escherichia coli [3]) [µg/mL] | MIC (Escherichia coli [4]) [µg/mL] | MIC (Escherichia coli [5]) [µg/mL] | MIC (Escherichia coli [6]) [µg/mL] | further results
1 | CO/N=C(\C(=O)N[C@@H]1C(=O)N2C(C(=O)[O-])=C(C[N+]3(C)CCCC3)CS[C@H]12)c1csc(N)n1 | 0.25 (≈ 0.52 µM) | 0.12 (≈ 0.25 µM) | 0.12 (≈ 0.25 µM) | 0.12 (≈ 0.25 µM) |  |  | 
2 | C[C@]1(/C=C\C#N)[C@H](C(=O)O)N2C(=O)C[C@H]2S1(=O)=O |  |  |  |  |  |  | IC50 (Beta-lactamase ACC-4): 10300 nM
3 | CC1(C)S[C@@H]2[C@H](NC(=O)[C@H](N)c3ccc(O)cc3)C(=O)N2[C@H]1C(=O)O [AMOXICILLIN] | > 512 | > 512 | > 512 | > 512 | 4 (≈ 10.9 µM) | 4 (≈ 10.9 µM) | 
4 | C[C@H]1[C@H](NC(=O)/C(=N\OC(C)(C)C(=O)O)c2csc(N)n2)C(=O)N1S(=O)(=O)O [AZTREONAM] | 2 (≈ 4.59 µM) | 2 (≈ 4.59 µM) | 0.5 (≈ 1.15 µM) | 1 (≈ 2.3 µM) |  |  | IC50 (Beta-lactamase ACC-4): 32 nM
5 | N[C@@H](C(=O)N[C@@H]1C(=O)N2C(C(=O)O)=C(Cl)CS[C@H]12)c1ccccc1 [CEFACLOR ANHYDROUS] | > 512 | > 512 | > 512 | > 512 | 2 (≈ 5.44 µM) | 2 (≈ 5.44 µM) | 
6 | CO/N=C(\C(=O)N[C@@H]1C(=O)N2C(C(=O)O)=C(COC(C)=O)CS[C@H]12)c1csc(N)n1 [CEFOTAXIME] | 64 (≈ 141 µM) | 32 (≈ 70.3 µM) | 8 (≈ 17.6 µM) | 16 (≈ 35.1 µM) | ≤ 0.06 | ≤ 0.06 | Vmax (Hafnia alvei [7]): < 0.01 nmol/min/µg
7 | CO[C@@]1(NC(=O)C2SC(=C(C(N)=O)C(=O)O)S2)C(=O)N2C(C(=O)O)=C(CSc3nnnn3C)CS[C@@H]21 (stereo partly drawn) [CEFOTETAN] | 1 (≈ 1.74 µM) | 1 (≈ 1.74 µM) | 1 (≈ 1.74 µM) | 1 (≈ 1.74 µM) | 0.5 (≈ 0.869 µM) | 0.5 (≈ 0.869 µM) | 
8 | CO[C@@]1(NC(=O)Cc2cccs2)C(=O)N2C(C(=O)O)=C(COC(N)=O)CS[C@@H]21 [CEFOXITIN] | 4 (≈ 9.36 µM) | 4 (≈ 9.36 µM) | 4 (≈ 9.36 µM) | 4 (≈ 9.36 µM) | 2 (≈ 4.68 µM) | 2 (≈ 4.68 µM) | Vmax (Hafnia alvei [7]): < 0.002 nmol/min/µg
9 | CC(C)(O/N=C(\C(=O)N[C@@H]1C(=O)N2C(C(=O)[O-])=C(C[n+]3ccccc3)CS[C@H]12)c1csc(N)n1)C(=O)O [CEFTAZIDIME] | 512 (≈ 937 µM) | 256 (≈ 468 µM) | 32 (≈ 58.5 µM) | 128 (≈ 234 µM) | 0.25 (≈ 0.457 µM) | 0.25 (≈ 0.457 µM) | Km (Hafnia alvei [8]): 17 µM; Vmax (Hafnia alvei [7]): < 0.025 nmol/min/µg; Vmax/Km (Hafnia alvei [9]): < 0.01
10 | CO/N=C(\C(=O)N[C@@H]1C(=O)N2C(C(=O)O)=C(CSc3nc(=O)c(O)nn3C)CS[C@H]12)c1csc(N)n1 [CEFTRIAXONE] | 128 (≈ 231 µM) | 32 (≈ 57.7 µM) | 16 (≈ 28.9 µM) | 32 (≈ 57.7 µM) | 0.12 (≈ 0.216 µM) | 0.12 (≈ 0.216 µM) | 
11 | CO/N=C(\C(=O)N[C@@H]1C(=O)N2C(C(=O)O)=C(COC(N)=O)CS[C@H]12)c1ccco1 [CEFUROXIME] | > 512 | > 512 | 128 (≈ 302 µM) | 128 (≈ 302 µM) | 1 (≈ 2.36 µM) | 1 (≈ 2.36 µM) | 
12 | CC(=O)OCC1=C(C(=O)O)N2C(=O)[C@@H](NC(=O)Cc3cccs3)[C@H]2SC1 [CEPHALOTHIN] | > 512 | > 512 | > 512 | > 512 | 2 (≈ 5.04 µM) | 2 (≈ 5.04 µM) | 
13 | Cc1onc(-c2ccccc2Cl)c1C(=O)N[C@@H]1C(=O)N2[C@@H]1SC(C)(C)[C@@H]2C(=O)O [CLOXACILLIN] |  |  |  |  |  |  | IC50 (Beta-lactamase ACC-4): 26 nM
14 | CCN1CCN(C(=O)N[C@@H](C(=O)N[C@@H]2C(=O)N3[C@@H]2SC(C)(C)[C@@H]3C(=O)O)c2ccccc2)C(=O)C1=O [PIPERACILLIN] | 128 (≈ 247 µM) | 32 (≈ 61.8 µM) | 64 (≈ 124 µM) | 256 (≈ 495 µM) | 0.5 (≈ 0.966 µM) | 0.5 (≈ 0.966 µM) | Km (Hafnia alvei [8]): 1.4 µM; Vmax (Hafnia alvei [7]): 0.17 nmol/min/µg; Vmax/Km (Hafnia alvei [9]): 0.12
15 | Beta-lactamase ACC-4 (Escherichia coli), A4ZYU9 (protein) MQNTLKLLSVITCLAATVQGALAANIDESKIKDTVDDLIQPLMQKNNIPGMSVAVTVNGKNYIYNYGLAAKQPQQPVTENTLFEVGSLSKTFAATLASYAQVSGKLSLDQSVSHYVPELRGSSFDHVSVLNVGTHTSGLQLFMPEDIKNTTQLMAYLKAWKPADAAGTHRVYSNIGTGLLGMIAAKSLGVSYEDAIEKTLLPQLGMHHSYLKVPADQMENYAWGYNKKDEPVHGNMEILGNEAYGIKTTSSDLLRYVQANMGQLKLDANAKMQQALTATHTGYFKSGEITQDLMWEQLPYPVSLPNLLTGNDMAMTKSVATPIVPPLPPQENVWINKTGSTNGFGAYIAFVPAKKMGIVMLANKNYSIDQRVTVAYKILSSLEGNK |  |  |  |  |  |  | Km [10]: 73 µM; kcat [10]: 0.14 s⁻¹; Km [11]: 30 µM; kcat [11]: 96 s⁻¹; kcat [12]: < 0.01 s⁻¹; Km [13]: 1.1 µM; kcat [13]: 0.13 s⁻¹; Km [14]: 9.4 µM; kcat [14]: 2.7 s⁻¹; Km [15]: 15 µM; kcat [15]: 1.5 s⁻¹; Km [16]: 3.8 µM; kcat [16]: 0.59 s⁻¹; kcat/Km [17]: 2000 M⁻¹ s⁻¹; kcat/Km [18]: 3.2e+06 M⁻¹ s⁻¹; kcat/Km [19]: 120000 M⁻¹ s⁻¹; kcat/Km [20]: 290000 M⁻¹ s⁻¹; kcat/Km [21]: 100000 M⁻¹ s⁻¹; kcat/Km [22]: 160000 M⁻¹ s⁻¹
